Data: paper PMC5034155 (Journal of medicinal chemistry, 2016)
Each block holds one compound with its values, some of them ahead of it.

Tests used:
[1] = target: GFP-PB1 (Homo sapiens, UniProt Q86U86); experiment: PB1 FRAP assay; format: cell-based; details: SAHA treated
Method in brief: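 GFP-tagged PB1 (wild type or N263A / N707F acetyl-lysine-site mutants) expressed by transfection in cells pretreated with SAHA (2.5 μM) to hyperacetylate chromatin. Test compound given at several doses. Read-out is the half-time (t½) of fluorescence recovery after photobleaching, averaged from individual recovery curves of at least 20 cells per group with SEM. p-values are relative to wild type with SAHA.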

[2] = tested on: non-family VIII bromodomains; experiment: BROMOscan profiling from DiscoveRx; format: binding
[3] = target: GFP-SMARCA2 in U2OS (Homo sapiens, UniProt P51531); experiment: SMARCA2 FRAP assay; format: cell-based; details: U2OS treated with SAHA
[4] = tested on: Family VIII bromodomains; experiment: Isothermal Titration Calorimetry, Family VIII bromodomains; format: binding
[5] = tested on: clear cell renal cell carcinoma cell lines (786-O and Rcc4); experiment: ccRCC cell line proliferation; format: cell-based; details: 786-O (wild type PB1) and Rcc4 (PB1 downregulation)
[6] = target: SMARCA4 (Homo sapiens, UniProt P51532); experiment: SMARCA4 FRAP assay; format: cell-based
Method in brief: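 Run like the SMARCA2 FRAP: U2OS cells treated with the HDAC inhibitor SAHA to induce hyperacetylation, transfected with a GFP-tagged bromodomain construct, and exposed to test compound. Chromatin displacement is read as the fluorescence recovery half-time after photobleaching.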

[7] = tested on: non-family VIII bromodomains; experiment: Tm shift panel of 40 bromodomain proteins; format: binding
[8] = target: PB1(5) bromodomain (Homo sapiens, UniProt Q86U86); experiment: DSF thermal shift, PB1; format: binding; details: fragment screen against PB1(5); confirmed by ITC
[9] = tested on: C2C12 and C3H10T1/2 cells; experiment: MTT cell viability assay; format: cell-based; details: up to 50 μM dose, 72 hours
[10] = tested on: C3H10T1/2 mesenchymal cells; experiment: Adipocyte differentiation; format: cell-based; details: 20 μM
[11] = Chemical stability in cell media; format: physicochemical; details: after one week in cell media at 37°C

Sequence of GFP-PB1 (Q86U86 whole entry): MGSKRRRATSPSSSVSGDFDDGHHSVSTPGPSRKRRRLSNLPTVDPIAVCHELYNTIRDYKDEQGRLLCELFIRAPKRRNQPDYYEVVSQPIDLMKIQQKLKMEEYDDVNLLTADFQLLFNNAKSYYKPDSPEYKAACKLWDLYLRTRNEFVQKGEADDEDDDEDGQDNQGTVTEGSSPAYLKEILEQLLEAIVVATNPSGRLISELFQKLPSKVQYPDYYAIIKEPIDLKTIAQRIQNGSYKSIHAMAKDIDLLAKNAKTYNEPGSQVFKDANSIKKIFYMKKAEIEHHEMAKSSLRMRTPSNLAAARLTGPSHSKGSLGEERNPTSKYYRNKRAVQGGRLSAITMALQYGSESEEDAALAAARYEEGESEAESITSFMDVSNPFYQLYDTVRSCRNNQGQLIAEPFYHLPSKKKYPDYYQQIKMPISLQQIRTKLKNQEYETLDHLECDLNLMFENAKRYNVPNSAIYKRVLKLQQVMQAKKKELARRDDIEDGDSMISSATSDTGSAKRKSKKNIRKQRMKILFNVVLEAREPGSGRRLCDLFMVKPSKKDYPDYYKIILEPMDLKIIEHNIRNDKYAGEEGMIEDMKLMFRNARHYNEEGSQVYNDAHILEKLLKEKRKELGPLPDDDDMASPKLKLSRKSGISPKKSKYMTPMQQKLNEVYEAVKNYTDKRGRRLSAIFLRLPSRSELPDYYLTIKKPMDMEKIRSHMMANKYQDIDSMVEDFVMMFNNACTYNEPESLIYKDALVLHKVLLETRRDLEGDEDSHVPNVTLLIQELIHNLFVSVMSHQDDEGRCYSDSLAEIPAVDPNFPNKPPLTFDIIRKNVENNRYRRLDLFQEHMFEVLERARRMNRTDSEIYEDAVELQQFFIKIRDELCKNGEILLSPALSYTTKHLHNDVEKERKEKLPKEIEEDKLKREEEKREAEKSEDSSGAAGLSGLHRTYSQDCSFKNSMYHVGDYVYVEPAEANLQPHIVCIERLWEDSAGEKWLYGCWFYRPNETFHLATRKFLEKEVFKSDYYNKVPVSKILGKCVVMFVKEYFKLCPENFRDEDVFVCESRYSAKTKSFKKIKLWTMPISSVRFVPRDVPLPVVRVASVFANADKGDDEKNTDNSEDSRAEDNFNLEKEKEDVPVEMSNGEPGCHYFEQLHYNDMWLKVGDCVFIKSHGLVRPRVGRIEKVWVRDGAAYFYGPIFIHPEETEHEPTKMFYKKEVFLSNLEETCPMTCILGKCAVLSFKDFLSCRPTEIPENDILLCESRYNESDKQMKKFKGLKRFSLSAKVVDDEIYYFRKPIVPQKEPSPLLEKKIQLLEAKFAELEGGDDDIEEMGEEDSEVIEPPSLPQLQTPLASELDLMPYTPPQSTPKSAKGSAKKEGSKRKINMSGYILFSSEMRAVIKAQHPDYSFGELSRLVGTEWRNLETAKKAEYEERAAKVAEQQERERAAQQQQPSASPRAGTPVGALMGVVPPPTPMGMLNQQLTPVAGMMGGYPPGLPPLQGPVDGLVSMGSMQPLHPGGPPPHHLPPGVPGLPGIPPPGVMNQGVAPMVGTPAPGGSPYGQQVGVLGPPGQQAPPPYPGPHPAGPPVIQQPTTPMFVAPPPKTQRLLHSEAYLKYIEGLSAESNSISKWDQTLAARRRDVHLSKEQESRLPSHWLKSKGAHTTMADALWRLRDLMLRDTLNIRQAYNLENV
Sequence of SMARCA4 (P51532 whole entry): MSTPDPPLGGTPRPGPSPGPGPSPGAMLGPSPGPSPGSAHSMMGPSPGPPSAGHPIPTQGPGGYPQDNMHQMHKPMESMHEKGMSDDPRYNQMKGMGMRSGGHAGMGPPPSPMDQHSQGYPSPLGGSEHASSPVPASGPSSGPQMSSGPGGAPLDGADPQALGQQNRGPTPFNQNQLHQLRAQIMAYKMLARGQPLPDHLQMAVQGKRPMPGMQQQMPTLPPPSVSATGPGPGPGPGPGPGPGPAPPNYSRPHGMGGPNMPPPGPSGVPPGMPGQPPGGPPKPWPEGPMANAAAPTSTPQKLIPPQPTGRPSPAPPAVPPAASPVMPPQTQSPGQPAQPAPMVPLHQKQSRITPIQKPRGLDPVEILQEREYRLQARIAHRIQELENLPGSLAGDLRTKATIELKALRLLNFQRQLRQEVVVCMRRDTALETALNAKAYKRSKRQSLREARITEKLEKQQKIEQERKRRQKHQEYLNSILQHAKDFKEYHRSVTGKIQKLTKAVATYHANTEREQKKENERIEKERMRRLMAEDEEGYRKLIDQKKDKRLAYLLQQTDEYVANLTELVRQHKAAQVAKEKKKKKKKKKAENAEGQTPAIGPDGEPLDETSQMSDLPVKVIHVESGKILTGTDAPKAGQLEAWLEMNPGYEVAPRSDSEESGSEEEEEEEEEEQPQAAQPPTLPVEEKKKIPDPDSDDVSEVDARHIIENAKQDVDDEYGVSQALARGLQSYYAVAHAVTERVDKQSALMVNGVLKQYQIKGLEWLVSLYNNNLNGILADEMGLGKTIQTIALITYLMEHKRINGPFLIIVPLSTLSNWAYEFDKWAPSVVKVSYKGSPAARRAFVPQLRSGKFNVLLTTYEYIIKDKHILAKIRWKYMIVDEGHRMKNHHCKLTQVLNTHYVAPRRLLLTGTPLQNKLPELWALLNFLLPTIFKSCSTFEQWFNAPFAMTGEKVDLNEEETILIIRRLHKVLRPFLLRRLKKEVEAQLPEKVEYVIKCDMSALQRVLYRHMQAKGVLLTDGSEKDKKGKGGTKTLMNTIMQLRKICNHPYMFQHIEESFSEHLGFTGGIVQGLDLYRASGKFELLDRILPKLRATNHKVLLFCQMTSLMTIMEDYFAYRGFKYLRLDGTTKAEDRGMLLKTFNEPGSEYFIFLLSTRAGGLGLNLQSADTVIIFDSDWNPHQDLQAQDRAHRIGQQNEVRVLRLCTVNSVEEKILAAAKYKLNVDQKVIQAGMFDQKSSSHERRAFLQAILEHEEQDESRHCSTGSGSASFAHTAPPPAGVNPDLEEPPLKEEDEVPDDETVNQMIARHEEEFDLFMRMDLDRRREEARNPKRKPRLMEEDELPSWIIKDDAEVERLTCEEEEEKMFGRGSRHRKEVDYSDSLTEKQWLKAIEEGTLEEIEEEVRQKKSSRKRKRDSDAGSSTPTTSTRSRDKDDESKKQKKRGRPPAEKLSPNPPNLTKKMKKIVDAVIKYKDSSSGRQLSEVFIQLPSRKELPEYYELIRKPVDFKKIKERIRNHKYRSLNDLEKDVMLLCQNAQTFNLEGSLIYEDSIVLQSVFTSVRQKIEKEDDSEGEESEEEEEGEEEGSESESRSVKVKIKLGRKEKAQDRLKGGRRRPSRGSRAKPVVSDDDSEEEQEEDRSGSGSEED
Sequence of PB1(5) bromodomain (Q86U86 653-763 limits assumed): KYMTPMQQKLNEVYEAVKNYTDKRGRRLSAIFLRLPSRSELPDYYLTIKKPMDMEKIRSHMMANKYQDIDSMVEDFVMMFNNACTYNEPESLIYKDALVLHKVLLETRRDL
Sequence of GFP-SMARCA2 in U2OS (P51531 1-1572 isoform P51531-2): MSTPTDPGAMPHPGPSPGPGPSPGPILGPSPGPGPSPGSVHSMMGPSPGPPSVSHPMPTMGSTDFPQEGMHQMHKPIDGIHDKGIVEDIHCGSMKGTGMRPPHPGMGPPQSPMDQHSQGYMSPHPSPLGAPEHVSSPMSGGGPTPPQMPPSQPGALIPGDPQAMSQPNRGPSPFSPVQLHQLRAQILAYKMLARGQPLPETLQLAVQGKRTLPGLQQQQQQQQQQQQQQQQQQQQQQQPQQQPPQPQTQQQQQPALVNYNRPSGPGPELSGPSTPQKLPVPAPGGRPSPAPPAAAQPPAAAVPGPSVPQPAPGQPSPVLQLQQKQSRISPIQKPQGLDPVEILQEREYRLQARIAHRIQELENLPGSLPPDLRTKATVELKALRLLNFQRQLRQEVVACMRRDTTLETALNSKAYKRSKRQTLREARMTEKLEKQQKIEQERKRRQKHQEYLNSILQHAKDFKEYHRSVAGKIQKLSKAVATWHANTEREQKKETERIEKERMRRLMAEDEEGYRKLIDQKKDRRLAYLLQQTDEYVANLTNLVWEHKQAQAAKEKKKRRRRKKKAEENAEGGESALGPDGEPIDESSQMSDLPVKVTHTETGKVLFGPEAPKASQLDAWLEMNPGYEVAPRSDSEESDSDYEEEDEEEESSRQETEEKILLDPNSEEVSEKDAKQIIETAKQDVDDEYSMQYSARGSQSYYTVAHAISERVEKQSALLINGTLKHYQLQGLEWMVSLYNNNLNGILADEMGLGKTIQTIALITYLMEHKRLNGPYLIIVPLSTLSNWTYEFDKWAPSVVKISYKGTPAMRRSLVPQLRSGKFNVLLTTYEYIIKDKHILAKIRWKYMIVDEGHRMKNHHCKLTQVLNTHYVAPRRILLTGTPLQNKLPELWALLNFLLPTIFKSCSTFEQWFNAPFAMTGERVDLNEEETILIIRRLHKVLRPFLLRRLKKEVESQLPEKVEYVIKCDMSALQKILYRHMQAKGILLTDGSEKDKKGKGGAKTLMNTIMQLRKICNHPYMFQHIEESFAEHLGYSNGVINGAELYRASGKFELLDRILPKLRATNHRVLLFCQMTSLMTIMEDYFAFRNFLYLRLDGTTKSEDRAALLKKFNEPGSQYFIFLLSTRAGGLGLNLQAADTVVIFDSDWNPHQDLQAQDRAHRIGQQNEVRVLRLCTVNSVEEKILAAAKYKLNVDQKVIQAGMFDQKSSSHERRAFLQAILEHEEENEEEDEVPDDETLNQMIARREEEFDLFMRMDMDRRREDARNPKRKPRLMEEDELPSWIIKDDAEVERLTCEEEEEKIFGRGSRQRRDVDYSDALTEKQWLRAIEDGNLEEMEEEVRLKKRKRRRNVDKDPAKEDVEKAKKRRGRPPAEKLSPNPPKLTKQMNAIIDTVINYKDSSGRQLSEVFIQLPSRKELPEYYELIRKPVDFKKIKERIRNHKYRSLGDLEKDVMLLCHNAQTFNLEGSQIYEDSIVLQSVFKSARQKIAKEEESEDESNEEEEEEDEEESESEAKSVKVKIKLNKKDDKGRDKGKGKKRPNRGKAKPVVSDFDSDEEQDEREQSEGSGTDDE

- half-recovery time of GFP-PB1 (FRAP) [1]: no effect
SMILES: C#CCNc1ccnc(N2C[C@H]3C[C@@H]2CN3/C=C/C(=O)c2cccc(OC)c2O)n1 [Compound 18]

SMILES: O=C(/C=C/N1[C@H]2CC[C@@H]1c1ncnc(NC3CC3)c1C2)c1ccccc1O [Compound 17]
- selectivity over non-family VIII bromodomains, BROMOscan [2]: not active
- FRAP half-recovery time (t1/2) of GFP-SMARCA2 [3]: accelerated FRAP half-recovery time (t1/2) significantly in a dose dependent manner
- binding to Family VIII bromodomains by ITC [4]: potent binder to most of the Family VIII bromodomains
- effect on cell line proliferation [5]: did not show any effect
- SMARCA4 in cell target engagement (FRAP) [6]: confirmed
- displacement of GFP-PB1 from chromatin (FRAP) ([1]; 1 μM): able to displace PB1 from chromatin
- selectivity over non-family VIII bromodomains, Tm shift panel [7]: not active

- fragment screen hit quality (DSF) [8]: weak, but highly ligand efficient hit
SMILES: O=C(O)c1ccccc1O [Compound 1, salicylic acid]

SMILES: O=C(/C=C/N1C[C@H]2C[C@@H]1CN2c1ccccn1)c1ccccc1O [Compound 16, (E)-1-(2-hydroxyphenyl)-3-((1R,4R)-5-(pyridin-2-yl)-2,5-diazabicyclo[2.2.1]heptan-2-yl)prop-2-en-1-one]
- cytotoxic effect (MTT cell viability) [9]: did not have significant cytotoxic effect
- effect on cell line proliferation [5]: did not show any effect
- inhibition of adipogenesis [10]: Near complete inhibition
- compound recovered [11]: Greater than 90%
- SMARCA4 in cell target engagement (FRAP) [6]: confirmed
